# This is a sample that favours compounds with a hit; in the whole collection about 3.4% have one here.
# HMGR II inh – inhibitors of class II HMG-CoA reductase from Enterococcus faecalis | hit rate 0.41% among 190,000 | inhibition, % at 10 µM | AID 1066 | purified E. faecalis HMGR, NADPH absorbance 340 nm kinetic;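 active means inhibition above a set limit, the median over all tested compounds plus 3 SD, cut at about 9.5% in these data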;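 further: enzyme runs in reverse so mevalonate oxidation gives rising NADPH absorbance; 0% = complete reaction with DMSO and 100% = background rate lacking mevalonate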
# Runt-CBFb FRET – inhibitors of human RUNX1 Runt domain binding to CBFb; Q01196+Q13951; AID 1496; Cerulean-Runt/Venus-CBFb FRET ratio 530/480, 1 h; hit rate 0.46% among 220,000; inhibition, % at 20 µM;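 active means inhibition over about 50% at 20 µM in the single-dose screen, limit read from the data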;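 further: 0% = DMSO wells and 100% = excess unlabeled CBFb competitor control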
# Target sequence (Q01196 whole entry, looked up, the tested form may be a part): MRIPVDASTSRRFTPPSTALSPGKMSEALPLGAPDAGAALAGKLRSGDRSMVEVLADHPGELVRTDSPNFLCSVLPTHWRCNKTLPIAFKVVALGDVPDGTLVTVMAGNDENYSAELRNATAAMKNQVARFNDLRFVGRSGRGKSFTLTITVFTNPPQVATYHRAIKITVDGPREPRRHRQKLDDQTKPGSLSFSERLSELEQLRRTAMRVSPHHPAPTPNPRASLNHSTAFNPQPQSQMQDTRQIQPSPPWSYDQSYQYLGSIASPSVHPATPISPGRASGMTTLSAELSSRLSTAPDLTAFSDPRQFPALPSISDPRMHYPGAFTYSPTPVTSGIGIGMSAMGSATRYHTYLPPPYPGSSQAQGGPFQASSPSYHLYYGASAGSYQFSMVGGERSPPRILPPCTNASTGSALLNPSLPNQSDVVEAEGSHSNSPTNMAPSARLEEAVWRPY
# Target sequence (Q13951 whole entry, looked up, the tested form may be a part): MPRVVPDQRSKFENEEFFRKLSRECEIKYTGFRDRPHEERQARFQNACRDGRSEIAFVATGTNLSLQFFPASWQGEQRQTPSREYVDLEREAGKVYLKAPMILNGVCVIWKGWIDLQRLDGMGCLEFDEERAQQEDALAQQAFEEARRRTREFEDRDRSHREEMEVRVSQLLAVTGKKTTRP
#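 System: Cerulean-labeled Runt domain protein | Quantity: 100 nM of each labeled protein | Schedule: 1 h compound exposure, room temperature | Detection: Fluorescence energy transfer, 422 nm excitation, 530/480 nm emission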
# Wee1 degr inh – human Wee1 degradation inhibition, primary screen. HeLa Luc-Wee1K328M stability, luciferase luminescence; 100% = proteasome inhibitor MG132 effect. reporter increase, % at 5 µM. AID 1321. hit rate 1.2% among 220,000. P30291;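 active means activation above the mean of all tested compounds plus 3 SD, set per screening run, cut at about 8.8% in these data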;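 further: cells exposed to compound for 20 h before luminescence read; 0% = DMSO alone and 100% = MG132 at 30 µM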
# Runt-SMMHC FRET – blocks binding of human RUNX1 Runt domain to CBFb-SMMHC | hit rate 0.74% among 220,000 | inhibition, % at 20 µM | AID 1434 | Q01196+Q13951 | Cerulean-Runt/Venus-CBFb-SMMHC FRET ratio 530/480, 1 h;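 active means mean inhibition across duplicate retests at 20 µM reaching about 50%, limit read from the data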;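 further: 0% = DMSO wells and 100% = wells with excess untagged CBFb-SMMHC; inhibitors lower the FRET ratio by blocking Runt binding to CBFb-SMMHC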
# PHOSPHO1 inh – PHOSPHO1 (human) inhibition. recombinant PHOSPHO1, absorbance phosphatase assay. inhibition, % at 13.3 µM. AID 1565. hit rate 1.1% among 290,000; in the data active means inhibition above about 60%
# RanGTP-Impb inh – disruptors of Ran-importin-beta complex formation – biochemical, FRET, CFP-Ran, YFP-importin-beta, homogeneous, primary screen | cell-free CFP-Ran/YFP-importin-beta FRET ratio | inhibition, % (no concentration beside the values) | AID 2216 | hit rate 1.1% among 300,000;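 active means more than half of the replicate wells show a fall in the fluorescence ratio signal beyond about 16%, limit read from the data, passing the limit was not always enough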;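 further: 0% = DMSO wells and 100% = Ran loaded with GDP instead of GTP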
# Numbers without * were called inactive; ? = inconclusive; . = no result given.
SMILES,HMGR II inh,Runt-CBFb FRET,Wee1 degr inh,Runt-SMMHC FRET,PHOSPHO1 inh,RanGTP-Impb inh
Cc1cccc(C(=O)NCCC(=O)Nc2ccc(C#N)cc2)c1,.,.,.,.,27.9,2.0
O=C(C(=O)N1CCN(c2ccc([N+](=O)[O-])cc2)CC1)c1cn(CC(=O)N2CCOCC2)c2ccccc12,.,.,.,.,38.1,.
NC(=O)c1cc2ccc(O)cc2oc1=Nc1ccccc1,-1.9,12.5,-1.5,65.3*,-11.0,175.6*
CC(C)(C)NCCOc1ccc2ccccc2c1,1.4,1.9,1.1,-4.1,10.5,31.7*
CCc1c(C)nc(/N=C(/NC(=O)c2ccccc2)Nc2ccccc2OC)[nH]c1=O,.,.,0.7,.,.,.
Cc1cc(Br)ccc1NC(=O)C1CCN(C(=O)c2ccco2)CC1,.,.,.,.,44.9,1.9
COc1ccc(/C=C2\N=C(c3ccccc3)N(c3ccc(C(=O)O)cc3)C2=O)cc1OC,.,-8.8,0.2,-19.1,23.7,25.8*
CCCc1cc(=O)[nH]c(SCC(=O)Nc2cc(C)on2)n1,5.2,-0.5,-0.6,-3.4,10.8,3.8
Cc1cccc(C)c1NC(=O)c1cccc(COc2cc(Cl)ccc2Cl)c1,-8.7,2.3,9.0*,-0.7,-8.8,-0.6
O=C(CSc1ccc([N+](=O)[O-])cn1)Nc1ccc2c(c1)OCO2,.,.,.,.,24.0,-3.1
C=CCn1c(COc2cccc(C)c2)nnc1SCC(=O)NC(=O)NCc1ccco1,-2.2,6.5,4.9,9.3,2.9,1.9
CCOC(=O)C1(Cc2cccc(Cl)c2)CCCN(C(=O)c2ccoc2C)C1 (stereo unspecified),.,.,.,.,61.0*,2.7
CSc1ccc(C2CC(=O)Nc3c2c(=O)n(C)c(=O)n3C)cc1 (stereo unspecified),.,0.4,-1.2,2.1,32.2,-5.7
CCOC(=O)/C=C/C(=O)OCC(=O)Nc1ccc(C)cc1,11.3*,4.9,-2.7,-1.2,-8.8,0.1
O=C(O)C12CC3CC(C1)CC(n1ncc(NCc4ccco4)c(Cl)c1=O)(C3)C2,.,2.3,10.2*,-5.1,15.9,2.1
Cc1ccc(S(=O)(=O)c2nc(S(=O)(=O)c3ccc(C)cc3)c(N3CCN(CCO)CC3)s2)cc1,.,.,.,.,11.6,0.3
COc1ccc(OCCSc2nnc3sc4ccccc4n23)cc1,-3.0,-1.3,2.5,-6.9,77.4*,1.4
Cc1sc2ncn(CC(=O)NCCCC(=O)N3CCCCC3)c(=O)c2c1C,.,.,.,.,32.3,4.1
CCOC(=O)CSc1nc2sc3c(c2c(=O)[nH]1)CC(C)(CC)OC3 (stereo unspecified),4.3,2.3,-0.9,2.0,81.0*,-1.0
COC(=O)c1ccc(NC(=O)CS(=O)(=O)Cc2ccccc2)cc1,-3.3,1.6,1.1,1.5,-6.8,-4.3
Cc1ccc(S(=O)(=O)c2c(N)n(CCCO)c3nc4ccccc4nc23)cc1,-5.5,9.3,-1.1,29.3,18.2,7.6
COc1cccc(-c2nc(CS(=O)(=O)CC(=O)N3CCOCC3)c(C)o2)c1,.,.,.,.,-68.1,-0.6
COc1ccc(OC)c(N=c2oc3cc(O)ccc3cc2C(N)=O)c1,-2.2,119.7*,-1.7,117.2*,8.7,157.7*
COc1ccc(CNC(=O)CCC2N=C3c4ccccc4N=C(SCC(=O)NCC4CCCO4)N3C2=O)cc1 (stereo unspecified),.,.,.,.,29.0,-3.4
COCc1n[nH]c(=S)n1-c1cccc2ccccc12,-4.3,-1.2,2.4,4.9,73.8*,.
SMILES,HMGR II inh,Runt-CBFb FRET,Wee1 degr inh,Runt-SMMHC FRET,PHOSPHO1 inh,RanGTP-Impb inh
CC(=O)N(C)c1ccc(N=Nc2c(C)[nH]n(-c3ccccc3)c2=O)cc1,.,.,.,.,34.8,-2.7
COc1cccc(N2CCN(c3ccc4nnc(CCC(=O)Nc5ccccn5)n4n3)CC2)c1,.,.,.,.,-4.1,1.0
CCOC(=O)C1(Cc2cccc(OC)c2)CCCN(C(=O)c2cc(C)on2)C1 (stereo unspecified),.,.,.,.,67.6*,0.4
COc1ccccc1OCCn1cc(/C=N/NC(=O)c2ccncc2)c2ccccc21,.,-4.2,1.2,1.7,60.5*,-1.6
O=C(c1ccc2c(Cl)c3c(nc2c1)CCCC3)N1CCC(N2CCCCC2)CC1,11.3*,1.8,-1.6,-2.0,-18.5,-2.5
CC(C)(C)OC(=O)NCCCC1=CC2=CC(=O)C(C)(O)C(=O)C2=CO1 (stereo unspecified),.,.,.,.,.,-11.3
C=CCn1c(CSc2nc3ccccc3s2)n[nH]c1=S,-0.2,4.3,0.6,2.5,105.9*,0.6
CC(CCc1ccc(O)cc1)NCc1ccc(Br)cc1 (stereo unspecified),.,.,.,.,24.7,3.2
C[N+](C)(C)CCCCCCC(=O)/C=N/O,-5.4,-5.0,2.4,5.1,2.5,-0.6
O=C1NC(=O)/C(=C/C(=O)N2CCOCC2)S1,13.5*,-0.7,0.0,-3.2,36.7,4.5
CN(c1ccccc1)S(=O)(=O)c1ccc(Cl)c(C(=O)NC2=NCCS2)c1,3.0,-1.9,-3.7,-4.3,-17.9,-0.8
CCOc1ccc2ccccc2c1C1NC(=O)N(C)C(C)=C1C(=O)OCCOC (stereo unspecified),.,.,.,.,19.9,95.8*
NC(=O)c1c(/N=C/c2cccnc2)sc2c1CCCC2,.,4.8,6.6,-0.5,76.8*,4.0
CC(C)(C)n1nc2c(c1NC(=O)Cc1cccc3ccccc13)CS(=O)C2 (stereo unspecified),4.6,1.0,-2.0,-2.3,63.2*,?
CC(C)N1CCc2c(sc(NC(=O)c3ccc(S(=O)(=O)N4CCOCC4)cc3)c2C(N)=O)C1,4.2,-5.2,-0.6,2.0,-2.3,48.8*
O=c1oc2ccccc2cc1-c1ccc(O)cc1O,-0.3,-3.0,1.4,-0.1,8.4,1.6
COc1cccc(-n2nc3c(=S)[nH]nc(C)c3c2C)c1,-2.8,-0.4,-0.1,-0.4,60.3*,-3.2
O=C(C1CCCCCC1)N1CC[C@@H](N2CCC(O)CC2)[C@H](O)C1,.,.,.,.,-14.7,27.1*
O=C1C(NS(=O)(=O)c2cccs2)=C(N2CCN(c3ccccc3)CC2)C(=O)c2ccccc21,-0.4,3.0,-0.2,-3.9,76.1*,-4.1
C=CCn1c(COc2ccc(Cl)cc2)nnc1SCC(=O)c1c(N)n(C)c(=O)n(C)c1=O,1.4,0.4,10.2*,2.5,10.8,0.2
Nc1c(C(=O)Nc2ccccc2)sc2nc3c(c(-c4ccco4)c12)CCCC3,-1.0,6.4,4.2,-9.2,-60.3,-34.0
CNC(=O)c1c(NC(=O)c2ccc(S(=O)(=O)N3CCCCC3C)cc2)sc2c1CCN(C)C2 (stereo unspecified),.,.,.,.,27.6,50.3*

# High-throughput results (PubChem BioAssay)
